Data as given in ChEMBL document CHEMBL4706620, “Design, synthesis, biological activity evaluation of 3-(4-phenyl-1H-imidazol-2-yl)-1H-pyrazole derivatives as potent JAK 2/3 and aurora A/B kinases multi-targeted inhibitors” (Eur J Med Chem, 2021).
The source made the active and inactive calls. The calls are words filed in the database; no cut-off is given here.

Tests used:
HCT-116 [1] = assay: Antiproliferative activity against human HCT116 cells assessed as reduction in cell growth measured after 72 hrs by CCK8 assay; format: functional, cell-based; conditions: HCT-116, 72 h
[2] = Cytotoxicity against HCoEpiC assessed as reduction in cell growth measured after 72 hrs by CCK8 assay; conditions: Homo sapiens
HUVEC = assay: Cytotoxicity against HUVEC assessed as reduction in cell growth measured after 72 hrs by CCK8 assay; format: cell-based; conditions: Homo sapiens
JAK2/JAK3 (Homo sapiens) [3] = molecular target: T1, JAK2/JAK3 (Homo sapiens) (UniProt P52333+O60674); assay: Inhibition of JAK2/3 in human K562 cells assessed as inhibition of STAT5 phosphorylation at 1 to 20 uM measured after 48 hrs by Western blot analysis; format: cell-based; conditions: dose 1-20 µM
Method in brief: (§1)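 K562 or HCT116 cells treated 48 h at 1, 10 and 20 µM alongside untreated control; lysed in cold RIPA, protein by BCA, SDS-PAGE, nitrocellulose transfer, 5% milk block, primary antibody overnight at 4 °C, secondary 1 h; p-Aurora A, p-Aurora B, p-STAT3, p-STAT5 probed with GAPDH loading control.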

JAK2/JAK3 (Homo sapiens) [4] = molecular target: T1, JAK2/JAK3 (Homo sapiens); assay: Inhibition of JAK2/3 in human HCT116 cells assessed as inhibition of STAT3 phosphorylation at 1 to 20 uM measured after 48 hrs by Western blot analysis; format: cell-based; conditions: HCT-116, dose 1-20 µM; method in brief: as §1
JAK2/JAK3 (Homo sapiens) [5] = molecular target: T1, JAK2/JAK3 (Homo sapiens); assay: Inhibition of JAK2/3 in human HCT116 cells assessed as inhibition of STAT5 phosphorylation at 1 to 20 uM measured after 48 hrs by Western blot analysis; format: cell-based; conditions: HCT-116, dose 1-20 µM; method in brief: as §1
[6] = molecular target: T2, Aurora kinase A (Homo sapiens) (UniProt O14965); assay: Inhibition of Aurora A phosphorylation in human K562 cells incubated for 48 hrs by Western blot analysis; format: cell-based; conditions: dose 1-20 µM; method in brief: as §1
T2 sequence (whole entry): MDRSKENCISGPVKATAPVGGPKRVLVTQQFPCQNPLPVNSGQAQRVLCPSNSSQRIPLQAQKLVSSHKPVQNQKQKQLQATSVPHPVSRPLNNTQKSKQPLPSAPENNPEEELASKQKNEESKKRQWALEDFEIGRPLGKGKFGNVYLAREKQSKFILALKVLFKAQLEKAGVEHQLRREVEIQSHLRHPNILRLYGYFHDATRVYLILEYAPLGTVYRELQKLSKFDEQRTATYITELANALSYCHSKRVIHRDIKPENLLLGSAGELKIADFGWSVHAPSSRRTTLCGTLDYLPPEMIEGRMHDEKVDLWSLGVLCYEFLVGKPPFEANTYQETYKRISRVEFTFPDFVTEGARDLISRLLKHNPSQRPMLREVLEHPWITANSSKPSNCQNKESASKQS

Aurora kinase B [7] = molecular target: T3, Aurora kinase B (Homo sapiens, UniProt Q96GD4); assay: Inhibition of Aurora B phosphorylation in human K562 cells incubated for 48 hrs by Western blot analysis; format: cell-based; conditions: dose 1-20 µM; method in brief: as §1
[8] = molecular target: T2, Aurora kinase A (Homo sapiens); assay: Inhibition of Aurora A phosphorylation in human HCT116 cells incubated for 48 hrs by Western blot analysis; format: cell-based; conditions: HCT-116, dose 1-20 µM; method in brief: as §1
Aurora kinase B [9] = molecular target: T3, Aurora kinase B; assay: Inhibition of Aurora B phosphorylation in human HCT116 cells incubated for 48 hrs by Western blot analysis; format: cell-based; conditions: HCT-116, dose 1-20 µM; method in brief: as §1
K562 [10] = assay: Cell cycle arrest in human K562 cells assessed as accumulation of diploid cells at G1 phase at 1 uM incubated for 48 hrs by propidium iodide staining based flow cytometric analysis (reference value: 56.33 %); format: functional
K562 [11] = assay: Cell cycle arrest in human K562 cells assessed as accumulation of diploid cells at G2 phase at 1 uM incubated for 48 hrs by propidium iodide staining based flow cytometric analysis (reference value: 7.73 %); format: functional
K562 [12] = assay: Cell cycle arrest in human K562 cells assessed as accumulation of diploid cells at S phase at 1 uM incubated for 48 hrs by propidium iodide staining based flow cytometric analysis (reference value: 35.94 %); format: functional
K562 [13] = assay: Cell cycle arrest in human K562 cells assessed as accumulation at […] phase at 1 uM incubated for 48 hrs by propidium iodide staining based flow cytometric analysis (reference value: 1.90 %); format: functional
K562 [14] = assay: Cell cycle arrest in human K562 cells assessed as accumulation of diploid cells at G1 phase at 10 uM incubated for 48 hrs by propidium iodide staining based flow cytometric analysis (reference value: 56.33 %); format: functional
K562 [15] = assay: Cell cycle arrest in human K562 cells assessed as accumulation of diploid cells at G2 phase at 10 uM incubated for 48 hrs by propidium iodide staining based flow cytometric analysis (reference value: 7.73 %); format: functional
K562 [16] = assay: Cell cycle arrest in human K562 cells assessed as accumulation of diploid cells at S phase at 10 uM incubated for 48 hrs by propidium iodide staining based flow cytometric analysis (reference value: 35.94 %); format: functional
K562 [17] = assay: Cell cycle arrest in human K562 cells assessed as accumulation at […] phase at 10 uM incubated for 48 hrs by propidium iodide staining based flow cytometric analysis (reference value: 1.90 %); format: functional
K562 [18] = assay: Cell cycle arrest in human K562 cells assessed as accumulation of diploid cells at S phase at 20 uM incubated for 48 hrs by propidium iodide staining based flow cytometric analysis (reference value: 35.94 %); format: functional
K562 [19] = assay: Cell cycle arrest in human K562 cells assessed as accumulation at […] phase at 20 uM incubated for 48 hrs by propidium iodide staining based flow cytometric analysis (reference value: 1.90 %); format: functional
HCT-116 [20] = assay: Cell cycle arrest in human HCT116 cells assessed as accumulation of diploid cells at G2 phase at 1 uM incubated for 48 hrs by propidium iodide staining based flow cytometric analysis (reference value: 10.46 %); format: functional
Homo sapiens [21] = species: Homo sapiens; assay: Selectivity for JAK2 (unknown origin) over Aurora B (unknown origin)
Homo sapiens [22] = species: Homo sapiens; assay: Selectivity for JAK3 (unknown origin) over Aurora B (unknown origin)
HCT-116 [23] = assay: Cell cycle arrest in human HCT116 cells assessed as accumulation of diploid cells at G1 phase at 10 uM incubated for 48 hrs by propidium iodide staining based flow cytometric analysis (reference value: 77.62 %); format: functional
HCT-116 [24] = assay: Cell cycle arrest in human HCT116 cells assessed as accumulation of diploid cells at G2 phase at 10 uM incubated for 48 hrs by propidium iodide staining based flow cytometric analysis (reference value: 10.46 %); format: functional
HCT-116 [25] = assay: Cell cycle arrest in human HCT116 cells assessed as accumulation at […] phase at 10 uM incubated for 48 hrs by propidium iodide staining based flow cytometric analysis (reference value: 2.01 %); format: functional
Homo sapiens [26] = species: Homo sapiens; assay: Selectivity for JAK2 (unknown origin) over Aurora A (unknown origin)
Homo sapiens [27] = species: Homo sapiens; assay: Selectivity for JAK3 (unknown origin) over Aurora A (unknown origin)
HCT-116 [28] = assay: Cell cycle arrest in human HCT116 cells assessed as accumulation of diploid cells at G1 phase at 20 uM incubated for 48 hrs by propidium iodide staining based flow cytometric analysis (reference value: 77.62 %); format: functional
HCT-116 [29] = assay: Cell cycle arrest in human HCT116 cells assessed as accumulation of diploid cells at G2 phase at 20 uM incubated for 48 hrs by propidium iodide staining based flow cytometric analysis (reference value: 10.46 %); format: functional
HCT-116 [30] = assay: Cell cycle arrest in human HCT116 cells assessed as accumulation of diploid cells at S phase at 20 uM incubated for 48 hrs by propidium iodide staining based flow cytometric analysis (reference value: 11.92 %); format: functional

T1 sequence (O60674 whole entry, looked up): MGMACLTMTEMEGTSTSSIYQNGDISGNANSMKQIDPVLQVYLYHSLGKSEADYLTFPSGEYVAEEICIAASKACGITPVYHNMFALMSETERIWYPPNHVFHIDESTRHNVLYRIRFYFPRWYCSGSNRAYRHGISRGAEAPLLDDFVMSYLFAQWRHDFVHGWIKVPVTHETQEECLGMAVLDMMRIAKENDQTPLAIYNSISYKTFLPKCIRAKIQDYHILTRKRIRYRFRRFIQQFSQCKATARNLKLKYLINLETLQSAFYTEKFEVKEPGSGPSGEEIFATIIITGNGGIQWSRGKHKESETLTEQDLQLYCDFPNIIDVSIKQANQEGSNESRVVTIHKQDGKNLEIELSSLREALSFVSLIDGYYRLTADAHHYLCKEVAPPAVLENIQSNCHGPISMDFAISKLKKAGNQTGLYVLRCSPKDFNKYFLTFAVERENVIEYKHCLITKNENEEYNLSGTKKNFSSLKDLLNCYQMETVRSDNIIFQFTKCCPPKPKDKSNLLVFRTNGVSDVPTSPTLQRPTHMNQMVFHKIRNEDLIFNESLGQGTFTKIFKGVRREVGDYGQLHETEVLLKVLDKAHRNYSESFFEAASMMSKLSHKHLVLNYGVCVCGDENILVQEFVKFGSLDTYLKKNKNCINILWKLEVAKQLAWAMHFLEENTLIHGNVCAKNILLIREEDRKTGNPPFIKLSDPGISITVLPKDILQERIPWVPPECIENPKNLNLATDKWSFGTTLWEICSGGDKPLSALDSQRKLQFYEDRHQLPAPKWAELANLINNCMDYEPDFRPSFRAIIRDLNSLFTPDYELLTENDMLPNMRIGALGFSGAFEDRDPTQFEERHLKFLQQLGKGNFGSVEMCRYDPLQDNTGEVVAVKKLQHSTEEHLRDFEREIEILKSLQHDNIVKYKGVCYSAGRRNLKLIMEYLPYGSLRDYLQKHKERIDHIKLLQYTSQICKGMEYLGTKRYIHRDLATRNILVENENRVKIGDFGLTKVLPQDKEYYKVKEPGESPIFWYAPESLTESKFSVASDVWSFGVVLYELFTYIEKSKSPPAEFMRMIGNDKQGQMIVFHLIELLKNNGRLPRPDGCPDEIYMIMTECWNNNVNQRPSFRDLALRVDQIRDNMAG
T1 sequence (P52333 whole entry, looked up): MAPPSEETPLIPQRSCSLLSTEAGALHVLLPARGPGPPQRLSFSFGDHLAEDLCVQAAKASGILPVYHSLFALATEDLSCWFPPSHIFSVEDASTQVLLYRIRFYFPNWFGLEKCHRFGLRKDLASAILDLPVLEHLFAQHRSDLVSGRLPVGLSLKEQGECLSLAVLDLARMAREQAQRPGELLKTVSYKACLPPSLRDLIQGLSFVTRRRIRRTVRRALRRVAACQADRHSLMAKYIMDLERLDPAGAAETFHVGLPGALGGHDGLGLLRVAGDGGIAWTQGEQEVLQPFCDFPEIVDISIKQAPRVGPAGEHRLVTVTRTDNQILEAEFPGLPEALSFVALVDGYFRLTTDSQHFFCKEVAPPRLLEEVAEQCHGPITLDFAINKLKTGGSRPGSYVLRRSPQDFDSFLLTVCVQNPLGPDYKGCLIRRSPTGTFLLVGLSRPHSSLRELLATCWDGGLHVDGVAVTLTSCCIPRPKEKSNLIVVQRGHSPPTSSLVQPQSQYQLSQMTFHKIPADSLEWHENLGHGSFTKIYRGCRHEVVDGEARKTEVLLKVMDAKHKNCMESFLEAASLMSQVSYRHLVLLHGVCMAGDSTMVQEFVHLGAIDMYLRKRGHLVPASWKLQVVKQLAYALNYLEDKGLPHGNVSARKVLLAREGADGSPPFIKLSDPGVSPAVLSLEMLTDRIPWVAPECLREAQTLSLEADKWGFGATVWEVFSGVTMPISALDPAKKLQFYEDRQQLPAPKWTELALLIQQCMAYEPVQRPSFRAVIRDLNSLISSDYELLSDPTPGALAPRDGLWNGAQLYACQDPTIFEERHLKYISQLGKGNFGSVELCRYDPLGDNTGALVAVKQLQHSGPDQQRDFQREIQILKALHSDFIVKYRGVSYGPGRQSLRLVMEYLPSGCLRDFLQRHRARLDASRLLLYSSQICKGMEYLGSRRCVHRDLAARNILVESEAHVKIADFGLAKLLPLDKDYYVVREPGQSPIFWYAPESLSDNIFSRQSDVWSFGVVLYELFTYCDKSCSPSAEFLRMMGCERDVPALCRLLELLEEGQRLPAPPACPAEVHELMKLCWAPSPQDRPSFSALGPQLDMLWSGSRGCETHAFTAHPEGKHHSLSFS
T3 sequence (Q96GD4 whole entry): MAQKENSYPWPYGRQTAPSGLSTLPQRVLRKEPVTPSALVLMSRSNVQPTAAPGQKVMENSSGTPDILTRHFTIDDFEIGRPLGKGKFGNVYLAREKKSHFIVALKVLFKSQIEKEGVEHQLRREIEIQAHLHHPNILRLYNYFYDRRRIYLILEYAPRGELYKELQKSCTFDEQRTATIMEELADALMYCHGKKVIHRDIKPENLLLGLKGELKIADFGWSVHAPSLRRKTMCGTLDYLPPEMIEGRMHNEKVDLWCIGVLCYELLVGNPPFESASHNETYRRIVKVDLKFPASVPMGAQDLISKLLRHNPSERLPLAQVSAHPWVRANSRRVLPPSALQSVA

O=C(Nc1c[nH]nc1-c1nc(-c2ccc(CN3CCOCC3)cc2)c[nH]1)c1cccc(Cl)c1
IC50 (HCT-116 [1]): 15.1 µM
IC50 [2]: 31.5 µM
IC50 (HUVEC): 29 µM
inhibition (JAK2/JAK3 (Homo sapiens) [3]): Active
inhibition (JAK2/JAK3 (Homo sapiens) [4]): Active
inhibition (JAK2/JAK3 (Homo sapiens) [5]): Active
inhibition [6]: Dose-dependent effect
inhibition (Aurora kinase B [7]): Dose-dependent effect
inhibition [8]: Dose-dependent effect
inhibition (Aurora kinase B [9]): Dose-dependent effect
Activity (K562 [10]): 56.05%
Activity (K562 [11]): 8.12%
Activity (K562 [12]): 35.82%
Activity (K562 [13]): 1.9%
Activity (K562 [14]): 47.87%
Activity (K562 [15]): 16.27%
Activity (K562 [16]): 35.86%
Activity (K562 [17]): 2.09%
Activity (K562 [18]): 35.1%
Activity (K562 [19]): 2.06%
Activity (HCT-116 [20]): 13.34%
Selectivity ratio (Homo sapiens [21]): 20
Selectivity ratio (Homo sapiens [22]): 20
Activity (HCT-116 [23]): 66.57%
Activity (HCT-116 [24]): 16.16%
Activity (HCT-116 [25]): 2.01%
Selectivity ratio (Homo sapiens [26]): 20
Selectivity ratio (Homo sapiens [27]): 20
Activity (HCT-116 [28]): 57.52%
Activity (HCT-116 [29]): 24.55%
Activity (HCT-116 [30]): 17.92%
